Source: ChEMBL document CHEMBL1126902, “Synthesis, chemical reactivity, and antitumor evaluation of congeners of carmethizole hydrochloride, an experimental "acylated vinylogous carbinolamine" tumor inhibitor” (J Med Chem, 1993)

Experiments:
P388 [1] = assay: Change in tumor cell population in ip implanted P388 Leukemia in mice after administration of compound at 99 mg/kg; format: functional, Mus musculus; conditions: route intraperitoneal
Method in brief: (§1)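 P388 leukemia: ascitic fluid with ca. 5.2×10^6 cells inoculated ip into Portage-CD₂F₁ female mice. Drug given ip on days 1-5, starting 24 h after inoculation, dosed by average body weight. Vehicle was saline plus Tween 80, as a solution or suspension. KE = net log change in viable tumor cells from start to end of treatment.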

[2] = Percent increase in life span of dying mice tested in vivo at 24.75 mg/kg against ip implanted LOX amelanotic melanoma in mice (60-day survivors); format: functional; conditions: Mus musculus, 1440 h, route intraperitoneal
Method in brief: (§2)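 Female CD2F1 mice implanted ip with ascitic fluid carrying ca. 1.7×10^6 LOX amelanotic melanoma cells. Drug given ip on days 1, 5 and 9, starting 24 h after implant, dosed by exact body weight; solutions or suspensions made fresh daily. %ILS is from the median day of death of dying mice versus controls, excluding 60-day survivors.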

[3] = Change in tumor cell population in ip implanted LOX amelanotic melanoma in mice after administration of compound at 198 mg/kg; format: functional, Mus musculus; conditions: route intraperitoneal
Method in brief: (§3)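 Female CD2F1 mice were implanted ip with ascitic fluid holding ca. 1.7×10^6 LOX cells. Dosing was ip on days 1, 5 and 9, starting 24 h after implantation, by exact body weight, as a solution or suspension in saline plus Tween 80, freshly prepared daily. KE is the net log change in viable tumor cells from start to end of treatment. Bracketed KE assumes Poisson survival, with 60-day survivors tumor-free.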

[4] = Percent increase in life span of dying mice tested in vivo at 49.5 mg/kg against ip implanted LOX amelanotic melanoma in mice (60-day survivors); format: functional; conditions: Mus musculus, 1440 h, route intraperitoneal; method in brief: as §2
P388 [5] = assay: Percent increase in life span of dying mice tested in vivo at 99 mg/kg against ip implanted P388 Leukemia in mice; format: functional; conditions: Mus musculus, route intraperitoneal
Method in brief: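 Portage-CD2F1 female mice were inoculated ip with ascitic fluid containing ca. 5.2×10^6 P388 leukemia cells. Drug was given ip daily on days 1-5, starting 24 h after inoculation, and dosed by average body weight. %ILS was calculated from the median day of death of dying mice versus controls.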

[6] = Percent increase in life span of dying mice tested in vivo at 99 mg/kg against ip implanted LOX amelanotic melanoma in mice (60-day survivors); format: functional; conditions: Mus musculus, 1440 h, route intraperitoneal
Method in brief: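 Nude CD2F1 female mice were implanted ip with ascitic fluid containing ca. 1.7×10^6 LOX amelanotic melanoma cells. Drug was given ip on days 1, 5 and 9, starting 24 h after implantation, and dosed by exact body weight. Solutions or suspensions were made fresh daily in saline plus Tween 80. %ILS was calculated from the median day of death of dying mice versus controls, excluding 60-day survivors.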

P388 [7] = assay: Percent increase in life span of dying mice tested in vivo at 24.8 mg/kg against ip implanted P388 Leukemia in mice; format: functional; conditions: Mus musculus, route intraperitoneal
Method in brief: (§4)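 Portage-CD2F1 female mice inoculated ip with ascitic fluid carrying ca. 5.2×10^6 P388 leukemia cells. Drug given ip daily on days 1-5, starting 24 h after inoculation, dosed by average body weight. %ILS is from the median day of death of dying mice versus controls.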

[8] = Change in tumor cell population in ip implanted LOX amelanotic melanoma in mice after administration of compound at 24.75 mg/kg; format: functional, Mus musculus; conditions: route intraperitoneal; method in brief: as §3
[9] = Change in tumor cell population in ip implanted LOX amelanotic melanoma in mice after administration of compound at 99 mg/kg; format: functional, Mus musculus; conditions: route intraperitoneal; method in brief: as §3
P388 [10] = assay: Change in tumor cell population in ip implanted P388 Leukemia in mice after administration of compound at 24.8 mg/kg; format: functional, Mus musculus; conditions: route intraperitoneal
Method in brief: (§5)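 Female Portage-CD2F1 mice were inoculated ip with ascitic fluid holding ca. 5.2×10^6 P388 cells. Dosing was ip on days 1-5, starting 24 h after inoculation, by average body weight, as a solution or suspension in saline plus Tween 80. KE is the net log change in viable tumor cell population from start to end of the treatment period.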

P388 [11] = assay: Percent increase in life span of dying mice tested in vivo at 49.5 mg/kg against ip implanted P388 Leukemia in mice; format: functional; conditions: Mus musculus, route intraperitoneal; method in brief: as §4
P388 [12] = assay: Change in tumor cell population in ip implanted P388 Leukemia in mice after administration of compound at 12.4 mg/kg; format: functional, Mus musculus; conditions: route intraperitoneal; method in brief: as §5
[13] = Change in tumor cell population in ip implanted LOX amelanotic melanoma in mice after administration of compound at 49.5 mg/kg; format: functional, Mus musculus; conditions: route intraperitoneal; method in brief: as §3
P388 [14] = assay: Percent increase in life span of dying mice tested in vivo at 12.4 mg/kg against ip implanted P388 Leukemia in mice; format: functional; conditions: Mus musculus, route intraperitoneal; method in brief: as §4
P388 [15] = assay: Change in tumor cell population in ip implanted P388 Leukemia in mice after administration of compound at 49.5 mg/kg; format: functional, Mus musculus; conditions: route intraperitoneal; method in brief: as §1
[16] = Percent increase in life span of dying mice tested in vivo at 198 mg/kg against ip implanted LOX amelanotic melanoma in mice (60-day survivors); format: functional; conditions: Mus musculus, 1440 h, route intraperitoneal; method in brief: as §2
[17] = Percent increase in life span of dying mice tested in vivo at 53 mg/kg against ip implanted LOX amelanotic melanoma in mice (60-day survivors); format: functional; conditions: Mus musculus, 1440 h, route intraperitoneal; method in brief: as §2
[18] = Percent increase in life span of dying mice tested in vivo at 26.5 mg/kg against ip implanted LOX amelanotic melanoma in mice (60-day survivors); format: functional; conditions: Mus musculus, 1440 h, route intraperitoneal; method in brief: as §2
[19] = Percent increase in life span of dying mice tested in vivo at 106 mg/kg against ip implanted LOX amelanotic melanoma in mice (60-day survivors); format: functional; conditions: Mus musculus, 1440 h, route intraperitoneal; method in brief: as §2
[20] = Percent increase in life span of dying mice tested in vivo at 212 mg/kg against ip implanted LOX amelanotic melanoma in mice (60-day survivors); format: functional; conditions: Mus musculus, 1440 h, route intraperitoneal; method in brief: as §2
[21] = Change in tumor cell population in ip implanted LOX amelanotic melanoma in mice after administration of compound at 106 mg/kg; format: functional, Mus musculus; conditions: route intraperitoneal; method in brief: as §3
[22] = Change in tumor cell population in ip implanted LOX amelanotic melanoma in mice after administration of compound at 212 mg/kg; format: functional, Mus musculus; conditions: route intraperitoneal; method in brief: as §3
[23] = Change in tumor cell population in ip implanted LOX amelanotic melanoma in mice after administration of compound at 53 mg/kg; format: functional, Mus musculus; conditions: route intraperitoneal; method in brief: as §3
[24] = Change in tumor cell population in ip implanted LOX amelanotic melanoma in mice after administration of compound at 26.5 mg/kg; format: functional, Mus musculus; conditions: route intraperitoneal; method in brief: as §3

SMILES: CCC[S+]([O-])c1nc(COC(=O)NC)c(COC(=O)NC)n1C (centres undefined)
- KE (P388 [1]): 0.9
- ILS at 24.75 mg/kg [2]: -2%
- KE [3]: 0.8
- ILS at 49.5 mg/kg [4]: 15%
- ILS at 99 mg/kg (P388 [5]): 27%
- ILS at 99 mg/kg [6]: 1%
- ILS at 24.8 mg/kg (P388 [7]): 25%
- KE [8]: 1.7
- KE [9]: 1.6
- KE (P388 [10]): 1
- ILS at 49.5 mg/kg (P388 [11]): 27%
- KE (P388 [12]): 1.4
- KE [13]: 1
- ILS at 12.4 mg/kg (P388 [14]): 10%
- KE (P388 [15]): 0.9
- ILS at 198 mg/kg [16]: 21%

SMILES: CNC(=O)OCc1nc(SC2CCCCO2)n(C)c1COC(=O)NC (centres undefined)
- ILS at 53 mg/kg [17]: 15%
- ILS at 26.5 mg/kg [18]: 11%
- ILS at 106 mg/kg [19]: 15%
- ILS at 212 mg/kg [20]: 8%
- KE [21]: 1
- KE [22]: 1.3
- KE [23]: 1
- KE [24]: 1.2
